# CHRM4 PAM: potentiates acetylcholine response at human M4 receptor | activation, % at 3 µM | CHO-K1 hM4/Gqi5, Fluo-8 calcium fluorescence, ACh EC20; 0% = ACh EC20, 100% = maximal ACh | hit rate 0.4% among 360,000;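 active = activation above its plate's cutoff, the mean activation of sample wells plus 3 SD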
# CHRM4 agonist: CHRM4 agonism in calcium assay. P08173. CHO-K1 hM4/Gqi5, Fluo-8 calcium fluorescence; vehicle 0%, full acetylcholine response 100%. activation, % at 3 µM. hit rate 0.14% among 360,000. AID 624127;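 active = activation above the run mean over all test wells plus 3 SD, cut at about 32% in these data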;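 also: peak over basal fluorescence ratio per well then scaled between controls; 0% = DMSO wells and 100% = acetylcholine at EC100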
# CHRM5 antagonist: blocks acetylcholine activation of human M5 receptor; inhibition, % at 3 µM; hit rate 0.59% among 360,000; CHO-hM5 cells, Fluo-8 calcium fluorescence, ACh EC80;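 active = inhibition above a per-plate cutoff, the mean of that plate's test compounds plus 3 SD, cut at about 27% in these data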;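 also: 0% = acetylcholine EC80 with DMSO and 100% = DMSO without agonist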
# Target sequence (P08912 whole entry, looked up): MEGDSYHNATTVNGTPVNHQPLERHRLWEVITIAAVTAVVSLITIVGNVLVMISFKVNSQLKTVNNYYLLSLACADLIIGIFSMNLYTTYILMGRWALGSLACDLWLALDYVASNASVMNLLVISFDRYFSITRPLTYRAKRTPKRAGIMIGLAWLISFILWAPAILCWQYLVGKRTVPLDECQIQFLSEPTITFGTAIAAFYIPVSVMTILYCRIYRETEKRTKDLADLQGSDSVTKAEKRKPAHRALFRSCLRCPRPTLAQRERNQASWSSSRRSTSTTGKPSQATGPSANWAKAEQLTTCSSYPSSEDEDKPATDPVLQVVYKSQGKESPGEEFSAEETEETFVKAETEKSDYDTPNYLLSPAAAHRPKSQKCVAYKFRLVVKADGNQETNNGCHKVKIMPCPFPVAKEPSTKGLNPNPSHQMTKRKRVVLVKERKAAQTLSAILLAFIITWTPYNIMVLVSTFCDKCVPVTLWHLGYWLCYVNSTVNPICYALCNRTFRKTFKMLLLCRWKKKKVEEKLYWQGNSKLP
# CHRM5 PAM: potentiates acetylcholine response at human M5 receptor | P08912 | CHO-K1 hM5, Fluo-8 calcium, ACh EC20 PAM; 0% = ACh EC20, 100% = ACh EC100 | activation, % at 3 µM | hit rate 0.3% among 360,000 | AID 624038;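 active = activation above the run cutoff, the mean activation of all test compounds plus 3 SD, cut at about 18% in these data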
#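 Replicates: One well per compound, no replicates | System: Human M5 receptor in CHO-K1 cells | Benchmarks: Low control EC20 acetylcholine (0%), high control EC100 acetylcholine (100%) | Probe or stimulus: Acetylcholine, EC20 level | Times: Fluo-8 loading 80 min at 37 °C plus 30 min room temperature | Signal: Intracellular calcium via Fluo-8 fluorescence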
# M4 antag: antagonists of human muscarinic M4 receptor (CHRM4); inhibition, % at 3 µM; P08173; AID 624125; hit rate 0.73% among 360,000; CHO-hM4 cells, ACh EC80, Fluo-8 calcium fluorescence;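 active = inhibition above its plate's cutoff, the mean inhibition of sample wells plus 3 SD, cut at about 27% in these data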;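 also: 0% = acetylcholine EC80 with DMSO and 100% = DMSO without agonist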
# CHRM5 agonist: CHRM5 agonism in calcium assay; P08912; CHO-K1 hM5 cells, Fluo-8 calcium fluorescence; 0% DMSO wells, 100% maximal acetylcholine response; activation, % at 3 µM; hit rate 0.19% among 360,000;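 active = activation above the run's mean over test compounds plus 3 SD, cut at about 23% in these data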;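 also: signal is peak over basal fluorescence ratio across the kinetic read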
# Active calls of the source: *; ! = not confirmed by another sample. Hits are enriched below; roughly 1.8% of the tested compounds scored in any of these assays.
SMILES,CHRM4 PAM,CHRM4 agonist,CHRM5 antagonist,CHRM5 PAM,M4 antag,CHRM5 agonist
COc1ccc(-c2csc(NC(=S)NC(=O)c3ccc4ccccc4c3)n2)cc1OC,6.2,1.0,-28.3,18.4*,-0.4,-1.2
CCCCC1CCC(c2nc(-c3ccccn3)no2)CC1 (stereo unspecified),18.3,-0.8,0.8,1.6,-1.1,0.7
CC(=O)Nc1cc(S(=O)(=O)C(F)(F)F)ccc1Cl,1.0,0.2,-9.8,18.6*,-2.2,-1.5
NNC(=O)CN1C(=O)Nc2ccc(Cl)cc2C1c1ccccc1 (stereo unspecified),-16.4,-0.3,4.5,1.6,45.4*,-6.9
NS(=O)(=O)c1ccc(NC(=O)CCC(=O)c2cccs2)cc1,-3.8,0.9,2.0,-0.2,-11.8,-2.2
N#CCCn1cc(/C=N/O)c(-c2cccc([N+](=O)[O-])c2)n1,3.7,0.8,46.8*,-15.4,8.2,-10.5
CCN(CC)c1ccc(/C=C2\C(=N)N3N=C(CC(=O)N4CCOCC4)SC3=NC2=O)cc1,0.1,4.0,4.7,-2.9,9.6,8.0
CC(C)N(Cc1nccn1C)C(=O)c1cc(COc2ccc(-n3cncn3)cc2)on1,0.1,2.6,2.6,-4.4,-9.8,1.0
COc1ccc(CNS(=O)(=O)c2ccc3c(c2)N(C)CCO3)cc1,-4.2,7.9,28.9*,-11.3,2.4,-2.9
CC(O)[C@H]1CNC(=O)C(=O)N1CCc1cccc(F)c1 (stereo partly specified),-1.8,0.4,4.6,-0.6,-1.6,6.3
c1cc2cc(CNc3nc(NCC4CC4)nc4ccsc34)ccc2o1,-6.4,10.2,15.6,-9.6,5.1,3.3
CN(CCc1ccccc1)c1cc2c(c3c1ccn3C)C1CCC2C1 (stereo unspecified),-1.6,-0.4,-5.7,-0.7,-5.4,1.8
Cn1cnc([N+](=O)[O-])c1Sc1nc(N)nc2c1ncn2Cc1ccccc1,6.0,1.1,17.9,-4.3,-1.9,1.0
Cc1ccc(C(=O)OCC(=O)NC2CCCCCC2)c(C)c1,17.7,0.1,-1.5,1.2,-18.3,-3.8
COc1ccc(CN(CC(=O)NCc2ccc3c(c2)OCO3)C(=O)c2csnn2)cc1,-6.2,3.7,2.3,0.0,3.2,-1.7
CNC(=O)Nc1ccccc1C(=O)NCc1ccccc1,9.9,-3.2,-2.9,1.3,86.6*,-2.4
CCCCCCCC[n+]1cccc2c3ccccc3ccc21,-24.7,0.4,36.4*,-17.9,64.6*,-14.2
CC(=O)/C(C[N+]1(C)CCCCC1)=N\O,-16.9,0.6,42.8*,-22.8,34.5*,-7.9
CCc1ccc(C2C(C#N)=C(N)SC(N)=C2C#N)cc1,-13.0,45.8*,0.3,-12.8,0.6,15.8
OC(c1ccccc1)(c1ccccc1)C1CCN(CCCOc2cccc(OC(F)(F)F)c2)CC1,-12.8,17.5,5.4,-15.9,32.1*,-0.3
CCN(CC)S(=O)(=O)c1ccc(C(=O)Nc2c3c(nn2C(C)(C)C)CS(=O)(=O)C3)cc1,9.9,2.0,-0.9,2.1,26.7*,-1.9
Cc1nn(CC(=O)Nc2ccc(C(=O)N3CCCCC3)cc2)c(=O)c2ccccc12,-0.9,-0.3,-0.3,-5.4,5.6,-1.7
O=c1cc2c(nn1Cc1cccc(Cl)c1)-c1ccccc1CC2,-2.3,-1.0,-2.5,1.9,3.0,-8.5
O=C(CSc1nc(C(F)(F)F)cc(=O)[nH]1)Nc1cccc2ccccc12,22.5*,0.0,-18.5,16.8,-8.5,-2.3
CCN(CC)CC(O)CN1c2ccccc2Sc2ccccc21 (stereo unspecified),-18.0,5.0,38.6*,-17.8,14.7,-6.2
SMILES,CHRM4 PAM,CHRM4 agonist,CHRM5 antagonist,CHRM5 PAM,M4 antag,CHRM5 agonist
C/C(=N\NC(=O)c1cccc(S(=O)(=O)N2CCOCC2)c1)c1ccc(C)cc1,7.6,3.0,3.9,4.8,-1.9,2.5
CCCCOc1ccc(C(=O)Nc2cccc(-n3cnnn3)c2)cc1OC,-15.8,2.4,17.7,-9.8,-0.1,-2.6
COc1ccc2[nH]c(=O)c(CN(Cc3cccs3)S(=O)(=O)c3c(C)ccc4nsnc34)cc2c1,-24.5,17.4,25.5,-17.3,32.3*,4.1
COC(=O)c1ccc2nc(-c3ccc(F)cc3)c(Cc3cccc(Cl)c3)n2c1,-12.9,1.6,76.6*,-24.2,35.5*,-4.8
Cc1ccc([N+](=O)[O-])cc1NC(=O)Nc1cccc(F)c1,-15.7,22.5,30.4*,-16.8,22.5,9.8
CCOC(=O)c1ccc(NC(=S)N2CCCC(C(=O)OCC)C2)cc1 (stereo unspecified),-2.8,3.0,17.0,-5.8,4.6,22.7
C/C(=N\OCC(=O)N/N=C/c1ccc(C)cc1O)c1cccs1,6.2,1.1,12.7,33.0*,-7.4,1.0
CCc1cccc(C)c1NC(=O)C1=C(C(=O)O)CCCC1,5.2,2.1,19.3,-9.4,27.8*,-5.2
CC1CN(C(=O)c2ccc(S(=O)(=O)Nc3cccc(C(F)(F)F)c3)cc2)CC(C)O1 (stereo unspecified),-2.4,11.8,3.3,-3.9,-10.8,27.7*
Oc1ccc(Cl)cc1C1=NNC(c2cccs2)C1 (stereo unspecified),-5.1,0.5,6.0,-1.7,2.7,-0.9
CCOc1ccc(NC(=O)Cn2sc3nc(C)cc(C)c3c2=O)cc1,-30.1,18.0,4.5,-5.6,54.5*,5.8
CC(C)OCCCNC(=O)C(Cc1ccccc1)NS(=O)(=O)c1ccc2c(c1)CCC(=O)N2 (stereo unspecified),-2.8,0.4,-6.0,7.1,8.1,-3.7
O=C(/C=C/c1ccc(S(=O)(=O)NCc2ccco2)cc1)NCc1cccc(Cl)c1,-7.6,4.0,32.4*,-18.5,4.3,-9.3
O=C(O)/C=C/C(=O)NCc1ccccn1,6.7,0.9,1.1,21.4*,-10.8,0.8
Cc1cc(OCCCN2CCC(C(O)(c3ccccc3)c3ccccc3)CC2)ccc1Br,-10.2,17.2,10.0,-17.0,29.0*,-1.9
O=C(CSc1nc(N2CCOCC2)nc(N2CCOCC2)n1)Nc1ccc([N+](=O)[O-])cc1,4.2,1.3,-23.0,21.6*,-11.9,1.5
COc1ccccc1C(=O)Nc1ccc(-c2nnc(SCC(=O)O)n2C)cc1,19.2,2.2,-0.1,10.5,37.3*,-3.4
COc1cc(C)ccc1OCC(=O)OCC(=O)NCC1CCCCC1,1.8,0.3,10.4,1.4,-5.2,0.7
O=C(O)C1CCC(=O)N(C2CCCCC2)C1c1ccccc1Cl (stereo unspecified),15.3,0.5,-10.4,18.6*,0.2,2.0
COc1ccccc1C(CNC(=O)c1cccc(S(=O)(=O)N2CCCc3ccccc32)c1)N(C)C (stereo unspecified),-14.3,3.9,67.4*,-44.7,26.0,-10.8

# Screening results as filed in PubChem BioAssay.
